Measurements reported in article PMC7302971 (Bioorganic chemistry, 2020).
Like-named read-outs stand apart in the source and are kept apart here.

Assays:
HDAC4 = HDAC4 (Homo sapiens, UniProt P56524); assay: HDAC enzyme activity assay; assay type: biochemical; settings: for remaining activity at 50 µM: read-out: Residual HDAC4 activity at 50 μM
Procedure, shortened: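 HDAC4 and HDAC8 were in-house recombinant enzymes. Each was preincubated with inhibitor, either a single 50 μM screen or serial dilutions, for 60 min at 30 °C in Tris-HCl pH 8.0/KCl/Pluronic buffer. Substrate was 20 μM Boc-Lys(trifluoroacetyl)-AMC for 60 min at 30 °C, stopped with 1.7 μM SATFMK, and developed with trypsin. AMC fluorescence was read at 350/450 nm and reported as residual activity or as IC50 from a four-parameter logistic fit.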

CEM cells = assay: Apoptosis by annexin V-FITC/PI flow cytometry; assay type: cell-based, human; settings: compound at CC50 (IC50) concentration, 24 h
Procedure, shortened: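 CEM cells were seeded in 24-well plates and held overnight at 37 °C in CO2. Medium was replaced and cells were exposed to test compound for 24 h. Controls were untreated cells and 1% DMSO. Cells were PBS-washed and spun at 500 × g for 5 min at 4 °C, then resuspended in ice-cold binding buffer with annexin V-FITC and PI. They were kept 15 min on ice in the dark, diluted, and read by flow cytometry for live and apoptotic fractions.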

HDAC6 = biological target: T1, HDAC6 (Homo sapiens, UniProt Q9UBN7); assay: HDAC enzyme activity assay; assay type: biochemical
T1 sequence (Q9UBN7 1-1215): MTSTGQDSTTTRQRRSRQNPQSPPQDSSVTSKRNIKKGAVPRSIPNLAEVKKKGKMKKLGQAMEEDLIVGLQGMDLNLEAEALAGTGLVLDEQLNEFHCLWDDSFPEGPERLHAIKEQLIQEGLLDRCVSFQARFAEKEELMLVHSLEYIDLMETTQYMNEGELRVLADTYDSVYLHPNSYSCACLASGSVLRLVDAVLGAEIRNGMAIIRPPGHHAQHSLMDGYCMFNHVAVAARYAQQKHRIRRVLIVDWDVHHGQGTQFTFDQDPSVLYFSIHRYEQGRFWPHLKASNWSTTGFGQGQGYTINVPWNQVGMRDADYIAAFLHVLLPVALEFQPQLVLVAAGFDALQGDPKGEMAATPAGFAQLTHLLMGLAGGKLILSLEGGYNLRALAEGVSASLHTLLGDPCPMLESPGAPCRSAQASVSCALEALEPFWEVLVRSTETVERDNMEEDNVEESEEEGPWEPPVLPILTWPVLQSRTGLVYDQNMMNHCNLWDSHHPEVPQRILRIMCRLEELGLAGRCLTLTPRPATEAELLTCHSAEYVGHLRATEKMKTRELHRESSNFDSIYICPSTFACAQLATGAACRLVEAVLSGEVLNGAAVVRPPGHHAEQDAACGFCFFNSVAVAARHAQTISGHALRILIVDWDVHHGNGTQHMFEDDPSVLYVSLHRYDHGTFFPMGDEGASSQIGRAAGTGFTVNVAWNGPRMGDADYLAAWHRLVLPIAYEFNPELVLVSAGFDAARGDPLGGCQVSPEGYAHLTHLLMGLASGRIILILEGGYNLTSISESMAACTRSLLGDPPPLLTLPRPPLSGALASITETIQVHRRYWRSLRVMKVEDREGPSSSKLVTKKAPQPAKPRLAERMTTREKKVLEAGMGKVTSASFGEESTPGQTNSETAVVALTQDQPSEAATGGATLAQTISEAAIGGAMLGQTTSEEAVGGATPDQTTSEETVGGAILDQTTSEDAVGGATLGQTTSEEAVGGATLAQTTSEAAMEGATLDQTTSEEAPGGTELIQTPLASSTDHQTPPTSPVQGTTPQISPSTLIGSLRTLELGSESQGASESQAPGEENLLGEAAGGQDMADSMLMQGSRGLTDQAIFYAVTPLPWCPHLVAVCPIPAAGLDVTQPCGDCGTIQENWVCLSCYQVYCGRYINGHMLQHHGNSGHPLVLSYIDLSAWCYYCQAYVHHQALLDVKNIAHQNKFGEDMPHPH
Procedure, shortened: (§1)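 Commercial enzyme was preincubated with serial inhibitor dilutions for 60 min at 30 °C in 25 mM Tris-HCl pH 8.0, 75 mM KCl and 0.001% Pluronic F-127. Reaction was started with 50 μM Boc-Lys(acetyl)-AMC, run 60 min at 30 °C, and stopped with 4.17 μM SAHA. Trypsin (0.4 mg/ml) released AMC, read at Ex 350/Em 450 nm. IC50 came from a four-parameter logistic fit.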

HDAC3 = HDAC3 (Homo sapiens, UniProt O15379); assay: HDAC enzyme activity assay; assay type: biochemical
Sequence of HDAC3 (O15379 whole entry): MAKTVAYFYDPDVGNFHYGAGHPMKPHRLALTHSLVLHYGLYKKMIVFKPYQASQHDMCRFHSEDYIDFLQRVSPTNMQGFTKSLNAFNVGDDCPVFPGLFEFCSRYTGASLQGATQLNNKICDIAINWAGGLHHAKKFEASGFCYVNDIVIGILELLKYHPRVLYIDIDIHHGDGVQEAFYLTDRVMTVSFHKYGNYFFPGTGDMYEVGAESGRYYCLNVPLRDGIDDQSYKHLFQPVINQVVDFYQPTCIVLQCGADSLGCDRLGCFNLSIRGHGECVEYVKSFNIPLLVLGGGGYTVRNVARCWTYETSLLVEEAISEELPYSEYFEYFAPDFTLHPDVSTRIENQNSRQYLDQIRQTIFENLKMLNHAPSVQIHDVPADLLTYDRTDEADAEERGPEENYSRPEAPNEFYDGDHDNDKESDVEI
Sequence of HDAC3 (Q9Y618 395-489 partner limits assumed): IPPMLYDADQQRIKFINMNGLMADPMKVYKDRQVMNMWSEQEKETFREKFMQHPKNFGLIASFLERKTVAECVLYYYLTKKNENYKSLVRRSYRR
Procedure, shortened: as §1

GLUT5 = assay: GLUT transport inhibition assay in hxt0 yeast cells; assay type: cell-based, human; settings: 50 μM compound, 10 mM C14-fructose
Procedure, shortened: (§2)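 Human GLUT4 was expressed in VW4000fgy1erg4 yeast (1% maltose, then 0.2% glucose, SC-uracil). GLUT5 was expressed in VW4000 (YEP with 2% maltose and G418, then 2% fructose). PBS-washed cells were exposed to 50 μM test compound. Uptake of 14C-glucose (5 mM, GLUT4) or 14C-fructose (10 mM, GLUT5) ran 10 min, followed by quench, filtration and scintillation counting. Activity was relative to 1% DMSO and to saturating phloretin (GLUT4) or MSNBA (GLUT5). Triplicates.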

GLUT4 = biological target: T2, GLUT4 (Homo sapiens, UniProt P14672); assay: as above; assay type: cell-based; settings: 50 μM compound, 5 mM C14-glucose
T2 sequence (P14672 1-509): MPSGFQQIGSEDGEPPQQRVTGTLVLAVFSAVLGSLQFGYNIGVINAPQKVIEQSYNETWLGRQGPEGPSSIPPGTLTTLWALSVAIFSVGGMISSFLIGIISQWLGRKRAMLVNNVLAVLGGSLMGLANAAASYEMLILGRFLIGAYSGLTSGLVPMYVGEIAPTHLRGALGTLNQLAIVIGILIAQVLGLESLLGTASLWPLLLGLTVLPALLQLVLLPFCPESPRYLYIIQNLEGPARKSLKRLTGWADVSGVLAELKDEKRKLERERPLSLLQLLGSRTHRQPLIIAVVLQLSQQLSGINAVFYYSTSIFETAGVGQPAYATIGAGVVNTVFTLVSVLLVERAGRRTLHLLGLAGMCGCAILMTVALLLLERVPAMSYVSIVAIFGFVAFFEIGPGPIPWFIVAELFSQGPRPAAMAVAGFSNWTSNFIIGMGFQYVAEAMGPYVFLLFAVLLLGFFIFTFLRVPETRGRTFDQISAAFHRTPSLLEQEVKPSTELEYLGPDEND
Procedure, shortened: as §2

[1] = DNS assay on normal human fibroblast; assay type: cell-based; settings: HS27 normal fibroblasts
Procedure, shortened: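 HS27 fibroblasts were tested by DNS imaging after exposure to test compound. Hoechst 33342, which stains all nuclei, and PI, which enters only membrane-compromised cells, were added before imaging.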

[2] = read-out: IC50 HDAC4, HDAC panel, no unit in table, text b26: micromolar range

Sequence of HDAC4 (P56524 648-1057 limits assumed): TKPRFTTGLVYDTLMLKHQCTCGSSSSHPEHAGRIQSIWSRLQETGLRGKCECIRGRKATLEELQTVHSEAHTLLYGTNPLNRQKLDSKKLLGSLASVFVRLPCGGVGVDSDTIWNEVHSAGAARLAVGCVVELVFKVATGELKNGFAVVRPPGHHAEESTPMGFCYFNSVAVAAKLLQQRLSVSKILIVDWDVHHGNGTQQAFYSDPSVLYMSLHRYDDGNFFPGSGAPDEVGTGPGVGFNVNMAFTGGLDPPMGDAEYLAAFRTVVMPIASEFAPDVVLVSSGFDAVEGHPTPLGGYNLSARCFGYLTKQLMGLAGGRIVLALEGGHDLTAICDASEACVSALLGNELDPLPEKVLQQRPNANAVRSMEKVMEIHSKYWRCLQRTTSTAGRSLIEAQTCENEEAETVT

IC50 (HDAC4) [µM]	IC50 (HDAC4; [2]) [µM]	remaining activity at 50 µM (HDAC4) [%]	IC50 (HDAC6) [µM]	IC50 (HDAC3) [µM]	relative transport activity of GLUT4 (GLUT4)	SMILES	live cells (CEM cells) [%]	percent of apoptotic cells (CEM cells) [%]	relative transport activity of GLUT5 (GLUT5)	CC50 [1] [µM]
> 50	> 50	76	26	> 50		Cc1c(NC(=O)CN2C(=O)SC(=Cc3ccccn3)C2=O)c(=O)n(-c2ccccc2)n1C [Compound P10, N-(1,5-dimethyl-3-oxo-2-phenyl-2,3-dihydro-1H-pyrazol-4-yl)-2-(2,4-dioxo-5-(pyridin-2-ylmethylene)thiazolidin-3-yl)acetamide]	29.89	55.19		
> 50	> 50	97	17	> 50	ineffective	O=C(CN1C(=O)SC(=Cc2ccccn2)C1=O)Nc1nc2ccccc2s1 [Compound P19, N-(benzo[d]thiazol-2-yl)-2-(2,4-dioxo-5-(pyridin-2-ylmethylene)thiazolidin-3-yl)acetamide]	30.86	60.97	ineffective	105
